Laboratory results: ChEMBL document CHEMBL1124717, “Structural requirements for agonist actions at the benzodiazepine receptor: studies with analogues of 6-(benzyloxy)-4-(methoxymethyl)-beta-carboline-3-carboxylic acid ethyl ester” (J Med Chem, 1990)
pIC50: −log10 of the molar value.

Experiments:
[1] = target: GABA-A receptor; anion channel; assay: In vitro inhibition of [3H]flunitrazepam binding to GABA-A Benzodiazepine receptor of rat cerebral cortex membranes; format: cell membranes, Membrane
How it was run: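 Washed rat cerebral cortex membranes (adult male Sprague-Dawley, 175–250 g) in 50 mM Tris-HCl pH 7.4, three wash spins at 20000g. Incubated with [3H]flunitrazepam (final 0.9–1.1 nM) and six to eight inhibitor concentrations for 120 min at 4 °C, then filtered. Nonspecific binding defined with Ro 15-1788 (10 μM). IC50 from sigmoid fit; mean of at least two determinations.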

[2] = tested on: Mus musculus; assay: In vivo anticonvulsant activity was determined in male NIH/Swiss mice after intraperitoneal administration; Antagonist; format: functional, organism-based
How it was run: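 Male NIH/Swiss mice (20–25 g) dosed ip with drug in 20% diluted Emulphor/80% saline, or vehicle. Antagonism run in groups of 10: test agent at various doses, diazepam (2.5 mg/kg) 15 min later, then PTZ challenge (80 mg/kg) after another 15 min. Seizures scored over 15 min. EC50 read graphically from percent convulsions versus log dose.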

[3] = Partition coefficient (logP); format: physicochemical; details: octanol/water

SMILES	pIC50 [1]	EC50 [2]	logP [3]
CCOC(=O)c1ncc2c(c1CC)c1cc(OCc3ccccc3)ccc1n2C	< 5.30	–	–
CCOC(=O)c1ncc2[nH]c3ccccc3c2c1COC	8.64	15 mg/kg	–
CCOC(=O)c1[nH]cc2nc3ccc(O)cc3c-2c1COC	9.05	–	1.44
CCOC(=O)c1ncc2c(c1COC)c1cc(OCc3ccccc3)ccc1n2C	6.02	–	–
CCOC(=O)c1[nH]cc2nc3ccc(OCc4ccccc4)cc3c-2c1CC	7.66	–	–
CCOC(=O)c1cc2c3cc(OCc4ccccc4)ccc3nc-2c[nH]1	8.05	–	–
CCOC(=O)c1ncc2[nH]c3ccc(OCc4ccccc4)cc3c2c1COC	9.00	–	3.97
CCOC(=O)c1cc2c3cc(OCc4ccccc4)ccc3n(C)c2cn1	< 5.30	–	–
CCOC(=O)c1[nH]cc2nc3ccc(OC)cc3c-2c1COC	9.30	1.25 mg/kg	–
